Assay outcomes: PubChem, several laboratories
The list is not random: actives were taken first. Their share in the collection is about 1.8%.
GSTO1 inh: blocks human GSTO1 in RBBP9 counter-screen; P78417; recombinant GSTO1, activity-based probe fluorescence polarization; inhibition, % at 5.96 µM; 1.1% of 300,000 active; AID 1974;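 active = inhibition above the campaign mean inhibition plus 3 SD, cut at about 35% in these data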;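 also: 0% = GSTO1-1 with DMSO and 100% = wells lacking GSTO1-1 enzyme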
Target sequence (P78417 whole entry, looked up): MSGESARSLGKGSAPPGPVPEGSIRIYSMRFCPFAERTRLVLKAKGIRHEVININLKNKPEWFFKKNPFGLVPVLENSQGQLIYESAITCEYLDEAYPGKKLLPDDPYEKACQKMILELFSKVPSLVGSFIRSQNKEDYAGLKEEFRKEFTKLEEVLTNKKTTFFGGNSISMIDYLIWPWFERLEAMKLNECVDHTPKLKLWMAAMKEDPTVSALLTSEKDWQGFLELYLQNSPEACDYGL
TDP2 inh: blocks human TDP2 phosphodiesterase activity; 0.34% of 370,000 active; inhibition, % at 12.8 µM; O95551; recombinant TDP2, T5PNP hydrolysis, p-nitrophenol absorbance 415 nm;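 active = inhibition above the mean of all tested compounds plus 3 SD, set per campaign, cut at about 25% in these data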;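 also: 0% = DMSO with enzyme and 100% = buffer with substrate but no TDP2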
Target sequence (O95551 whole entry, looked up): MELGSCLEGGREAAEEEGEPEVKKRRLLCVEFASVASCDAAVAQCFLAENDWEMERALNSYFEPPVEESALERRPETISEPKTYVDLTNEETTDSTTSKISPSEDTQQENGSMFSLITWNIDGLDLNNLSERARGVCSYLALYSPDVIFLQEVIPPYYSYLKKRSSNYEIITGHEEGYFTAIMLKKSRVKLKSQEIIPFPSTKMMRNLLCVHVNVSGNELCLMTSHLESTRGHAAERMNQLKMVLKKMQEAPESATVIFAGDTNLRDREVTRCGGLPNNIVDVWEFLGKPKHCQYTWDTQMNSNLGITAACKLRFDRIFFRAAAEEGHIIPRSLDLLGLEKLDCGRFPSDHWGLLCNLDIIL
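Assay system: Recombinant human TDP2 | Quantity: 120 nM TDP2 per well | Incubation: 2 h at 37 °C | Signal: Epi absorbance | Evaluation: Percent inhibition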
Apaf-1 inh: inhibitors of human Apaf-1 apoptosome. O14727. inhibition, % at 20 µM. AID 489030. reconstituted apoptosome caspase-3 activity, DEVD-Rh110 fluorescence. 0.71% of 330,000 active; active = inhibition of at least 40% at 20 µM;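 also: plate controls were DMSO wells for no effect and DEVD-CHO caspase inhibitor wells for full effect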
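System: reconstituted apoptosome with Apaf-1, cytochrome c, caspase-9, procaspase-3, dATP; Signal: Rh110 fluorescence intensity; Schedule: 30 min compound preincubation, 50 min activation, room temperature; Reagent: cytochrome c trigger plus (Z-DEVD)2-Rh110 caspase-3 substrate.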
PAD4 FP inh: PAD4 (human) enzyme inhibition | Q9UM07 | 0.41% of 330,000 active | inhibition, % at 6.36 µM | recombinant PAD4, RCA probe fluorescence polarization;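 active = percent inhibition above a cutoff equal to the mean of all tested compounds plus 3 SD, cut at about 15% in these data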;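 also: 0% = PAD4 with RCA probe and DMSO and 100% = probe without PAD4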
Fh CTSL1 inh: cathepsin L1 inhibition, PFM18AAP counter-screen. recombinant F. hepatica cathepsin L1, Z-Leu-Arg-MCA fluorescence. inhibition, % at 5.96 µM. AID 1906. 0.49% of 300,000 active;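 active = inhibition above the mean of all tested compounds plus 3 SD, set per screening campaign, cut at about 17% in these data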;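 also: 0% = plate median of test compound wells and 100% = 1 µM Z-Phe-Ala-diazomethylketone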
GSTO1 inh conf: GSTO1 (human) inhibition, confirmation. shares compounds with GSTO1 inh. recombinant GSTO1, probe fluorescence polarization. inhibition, % at 5.96 µM. 54% of 2,400 active;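 active = inhibition above the primary screen's cutoff, its mean inhibition plus 3 SD, cut at about 35% in these data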;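 also: loss of polarization as inhibitors block binding of rhodamine sulfonate ester activity probe; 0% = GSTO1 with DMSO and 100% = wells lacking GSTO1 enzyme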
GSTO1 ABPP inh: blocks recombinant human glutathione S-transferase omega 1; 30% of 130 active; inhibition, % at 1 µM; shares compounds with GSTO1 inh; recombinant GSTO1, gel ABPP SE-Rh probe fluorescence;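 active = inhibition of the enzyme GSTO1 above about 75%, limit read from the data; inactive = inhibition below that limit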
Active calls of the source: *; . = not tested or not shown.

SMILES	GSTO1 inh	TDP2 inh	Apaf-1 inh	PAD4 FP inh	Fh CTSL1 inh	GSTO1 inh conf	others
COc1ccc(NC(=O)C(OC(=O)c2ccc([N+](=O)[O-])o2)c2ccccc2)cc1Cl (stereo not given)	50.1*	5.4	6.8	-12.2	-7.2	10.0
CCCN(CC1CC1)C(=O)CN1C(=O)C2CCCCN2C(=O)c2ccccc21 (stereo not given)	.	6.9	.	.	.	.
O=C(O)c1ccc(N=N/C(=N\Nc2ccc(C(=O)O)cc2)c2ccccc2)cc1	39.3*	-9.4	2.6	1.2	2.7	67.4*
COc1cc(C(CC(=O)N2CCCC2)c2c(OC)cc(OC)c3ccc(=O)oc23)cc(OC)c1OC (stereo not given)	6.1	2.0	-0.4	-2.9	36.9*	.
O=C(CCl)NC(=O)NC12CC3CC(CC(C3)C1)C2	89.2*	2.0	.	0.9	2.0	.
C[C@H]1C(C(=O)N(C)C2CCCCC2)=Cc2c(n(-c3ccc(F)cc3)c(=O)n2CCCOc2ccccc2)C=C1c1ccccc1	.	-3.6	.	.	.	.
COCc1[nH][nH]c(=O)c1/C=N/N1CCOCC1	38.3*	-2.7	-3.4	-8.1	0.4	5.8
O=C(N[C@@H](Cc1cccnc1)C(=O)N1CCC[C@H]1C(=O)NC1CCCC1)C1CC1	.	10.1	.	.	.	.
Cc1ccc2nc3cc([N+](=O)[O-])cc([N+](=O)[O-])c3cc2c1	.	-25.4	.	.	.	.
Cc1ccccc1NC(=O)Cc1nc(CCl)cs1	93.1*	-16.9	0.2	-1.2	-3.1	95.1*	GSTO1 ABPP inh=74.0
O=c1cc(CCl)nc(Cc2c(Cl)cccc2Cl)[nH]1	92.5*	-14.4	-13.7	0.3	5.5	96.9*	GSTO1 ABPP inh=82.0*
COC(=O)c1ccc(CN2C(=O)[C@]3(OCCC=C[C@H]3C)c3cc(OC)ccc32)cc1	.	-4.0	.	.	.	.
CCc1cc(C(=O)N=Nc2c(O)[nH]c3c(Br)cc(Br)cc23)c2ccccc2n1	74.8*	6.5	8.7	-11.8	-0.5	20.1
CNC[C@@H]1Oc2ccc(NC(=O)Nc3ccccc3)cc2C(=O)N([C@@H](C)CO)C[C@H]1C	.	1.7	12.1	6.7	.	.
CCCN(CC(=O)Nc1ccccc1C)C(=O)CCl	80.7*	-1.2	-17.0	-1.5	16.1	91.7*	GSTO1 ABPP inh=4.0
O=C(CCl)Nc1ccc(C(=O)NCC2COc3ccccc3O2)cc1 (stereo not given)	.	-2.0	.	.	.	.
CC(C)CNc1cccc2c1S(=O)(=O)N(Cc1cccc(F)c1)[C@@H](C)[C@H](c1ccccc1)O2	.	-4.6	.	.	.	.
Nc1nn2cc(-c3ccc(Br)cc3)nc2c2ccccc12	-27.1	2.5	5.2	-1.1	1.9	.
CCCCNC(=O)Oc1cc(CCl)on1	83.0*	.	1.6	-0.6	-4.8	91.1*	GSTO1 ABPP inh=21.0
CCCCc1c(-c2ccccc2OC)ncn1C1CCCCC1	.	6.7	.	.	.	.
O=C(CCl)N(c1ccccc1)c1c[nH]c2ccccc12	70.1*	6.7	6.7	3.2	0.0	78.0*	GSTO1 ABPP inh=34.0
O=C1C=CC(=O)C(C2=C3C(=O)N(CCc4ccccc4)CC(=O)N3CCC2)=C1	74.6*	-0.5	14.5	-0.7	2.5	6.8
CCOc1ccc(N(C)c2ccc(/C=C3/SC(=S)NC3=O)cc2)cc1	-0.7	8.1	17.8	-28.2	2.5	.
Cc1nnsc1S(=O)c1ccc(Cl)c(Cl)c1 (stereo not given)	-0.8	-16.7	2.0	2.9	1.1	.
Cc1ccc(NC(=O)N2CCC(N(C)CCC(C)C)CC2)cc1F	.	8.4	.	.	.	.
SMILES	GSTO1 inh	TDP2 inh	Apaf-1 inh	PAD4 FP inh	Fh CTSL1 inh	GSTO1 inh conf	others
CCN(CC)S(=O)(=O)c1ccc(N2CCOCC2)c(NC(=O)CC(C)(C)C)c1	-9.7	-5.0	-15.7	2.9	-0.3	.
O=C(NCCc1ccccc1Cl)[C@@H]1CCCN1C(=O)[C@@H](NC(=O)N1CCOCC1)c1ccccc1	.	2.2	.	.	.	.
C=CCN1C=C2C(=O)C(C)(OC(=O)C3CCCC3)C(=O)C(c3ccccc3)=C2C=C1CCCC(=O)OC (stereo not given)	26.7	18.7	37.8	-16.6	-4.7	.
CC(C)(C)NC(=O)NC(=O)CSc1nnc(COc2ccccc2Cl)o1	35.9*	-14.2	28.8	0.4	-1.1	.
C=CCn1c(O)c(N=NC(=S)Nc2ccccc2C)c2cc(S(=O)(=O)N3CCOCC3)ccc21	42.1*	3.5	0.3	0.0	1.5	7.1
COC(=O)CCCC1=CC2=C(c3ccccc3)C(=O)C(C)(OC(=O)C3CCCC3)C(=O)C2=CN1Cc1ccc2c(c1)OCO2 (stereo not given)	48.2*	14.5	21.9	-0.4	2.8	13.4
Cc1cc2c(NC(=O)CC(C)(C)CC(=O)O)cccc2nn1	42.5*	17.2	30.9	-0.5	1.3	6.7
Cc1c(Cl)cccc1N=Cc1ccc([N+](=O)[O-])s1	39.5*	1.9	39.3	-11.0	11.1	16.1
Oc1ccc(-c2cn3c(n2)SCC3)cc1O	53.4*	9.5	-3.8	-0.1	-8.9	4.6
C=CCN1[C@@H](CC(C)C)COc2cc(N3CCSCC3)ccc2S1(=O)=O	.	-0.1	.	.	.	.
CCOC(=O)N1CCN(CC(=O)Nc2ccc(F)cc2F)CC1	43.0*	-2.2	-6.0	-1.3	0.4	9.6
O=C(/C=C/c1ccc([N+](=O)[O-])s1)N1CCCC1	22.3	10.2	6.3	-4.5	2.6	.
COc1ccccc1C(=O)N1CCC(Oc2cccnc2)CC1	.	-3.2	.	.	.	.
COC(=O)CCCC1=CC2=C(c3ccccc3)C(=O)C(C)(OC(=O)C3CCCC3)C(=O)C2=CN1Cc1ccc(OC)cc1 (stereo not given)	40.7*	7.1	20.8	-2.7	-6.9	10.2
COc1ccc(CNC(=O)C2CCCN(c3nc4ccccc4o3)C2)cc1 (stereo not given)	.	2.2	.	.	.	.
COc1cc(O)cc2cc3c(c(O)c12)C(=O)CC(C)(O)O3 (stereo not given)	47.4*	0.3	3.9	-5.4	-0.6	31.4
COc1ccc(NC(=S)Nc2cccc3ccccc23)cc1OC	-0.4	17.8	82.9*	-7.1	0.4	.
COc1cc(/C=N/Nc2nc3ccccc3s2)cc([N+](=O)[O-])c1O	48.1*	-15.8	-4.1	-3.4	2.4	50.2*
NC1=NC(=O)/C(=C/c2cc(Br)c(O)c(Br)c2)S1	41.0*	-2.4	6.8	-28.4	2.1	81.3*
CCCCNC(=O)NC1(C(F)(F)F)Oc2ccccc2O1	54.9*	5.1	5.8	-3.7	10.3	4.0
Cc1ccc(-n2ncc3c(SCc4ccccc4)ncnc32)cc1	-4.0	-3.4	-2.0	-1.6	-2.3	.
CC[C@@H](CCCc1ccc(OC)cc1)CCC(=O)N(c1ccccc1)c1ccccc1	.	7.5	.	.	.	.
O=S(=O)(c1ccccc1)N(CC1CO1)c1cccc2ccccc12 (stereo not given)	75.1*	0.4	3.7	-3.7	1.5	90.1*	GSTO1 ABPP inh=20.0
O=c1cc(C=NNc2ccccc2)[nH]c(=O)[nH]1	.	3.7	.	.	.	.
